Measurements pooled from the literature.
Lines come from different studies, so protocols differ.
Target: 5-hydroxytryptamine receptor 7 (HTR7, Homo sapiens, UniProt P34969)
Method: radioligand

test | conditions | Ki [nM] | Compound
ligand displacement |  | 78 | O=C(CCCN1CCCN(c2ccc(Cl)cc2)CC1)c1ccc(F)cc1
ligand displacement | cell membranes | 497 | CN1CCN(CCCN2c3ccccc3Sc3ccc(C(F)(F)F)cc32)CC1
ligand displacement |  | 21 | O=C1c2ccccc2CCN1CCCCN1CCN(c2cccc(Cl)c2Cl)CC1
ligand displacement |  | 2.1 | CC1(CCN2CCc3ccccc3C2)Cc2cc(Cl)ccc2C1=O (racemic)
cell-free assay |  | 95 | CNc1nc2cc(OCCCCN3CCC(c4cccc(Cl)c4Cl)CC3)ccc2s1
ligand displacement | cell membranes | 468 | Cc1nc2sccn2c(=O)c1CCN1CCC(=C(c2ccc(F)cc2)c2ccc(F)cc2)CC1
cell-free assay |  | > 10000 | CCCCN1CCC(COC(=O)c2ccc(N)c(OCF)c2)CC1
cell-free assay |  | 160 | CCc1nc2cc(OCCCCN3CCC(c4cccc(Cl)c4Cl)CC3)ccc2s1
